Assay outcomes (PubChem)
An excerpt weighted towards active compounds, which were near 4% of everything screened.
hERG protect = compounds protecting human hERG from proarrhythmic drug block | activation (rescue from dofetilide block), less the hit threshold, % at 10 µM | actives 0.51% (n = 310,000) | CHO-hERG, FluxOR thallium flux, dofetilide IC70 present;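 active means activation above the mean of controls blocked by dofetilide plus 5 SD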;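 further: thallium influx through hERG after potassium depolarization seen as dye fluorescence rise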
KCNK9 block = human KCNK9 channel inhibition; HEK293 KCNK9, FluxOR thallium flux fluorescence; hits give low values; B-score at 10 µM; actives 1.2% (n = 310,000); AID 488922;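 active means ratio B-score over 3 SD below the library mean, with starting fluorescence within 5 SD of its mean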;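 further: negative B-score means less thallium flux so channel inhibition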
KCNQ1 block = inhibitors of human KCNQ1 potassium channel; P51787; CHO-K1 KCNQ1, FluxOR thallium flux fluorescence; hits give high values; B-score at 10 µM; actives 1.3% (n = 310,000); AID 2642;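 active means compounds whose thallium flux B-score, printed positive for inhibition, exceeds three library SD while starting fluorescence stays within three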;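 further: channel opened by potassium depolarization with thallium stimulus after 20 min compound exposure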
KCNK3 inh = human KCNK3 channel inhibition, primary screen; CHO-KCNK3 thallium flux, FluxOR fluorescence; hits give low values; B-score at 10 µM; actives 0.84% (n = 340,000); AID 602410;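 active means B-score under library mean minus 4 SD, starting fluorescence ratio at most library mean plus 5 SD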;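 further: more negative B-score means stronger inhibition of thallium flux through KCNK3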
KCNQ1 act = human KCNQ1 channel potentiation or activation. B-score at 10 µM. actives 0.35% (n = 310,000). CHO-K1 KCNQ1, thallium flux FluxOR fluorescence; hits give high values. P51787. AID 2648;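 active means fluorescence ratio B-score, a plate-corrected score, at least three library SD, with initial intensity B-score within 5 SD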
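Test system: CHO-K1 cells stably expressing KCNQ1 / Medium: assay buffer / Also added: depolarizing K+/Tl+ stimulus, K2SO4 and Tl2SO4 each 12.5 mM in 5x stock / Incubation: 90 min dye loading and 20 min compound exposure, both at room temperature / Signal: thallium influx via FluxOR fluorescence, kinetic imaging / Evaluation: B score of baseline-normalized fluorescence ratio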
PHOSPHO1 inh = PHOSPHO1 (human) inhibition; Q8TCT1; recombinant PHOSPHO1, absorbance phosphatase assay; inhibition, % at 13.3 µM; actives 1.1% (n = 290,000); in the data active means inhibition above about 60%
Target sequence (Q8TCT1 whole entry, looked up): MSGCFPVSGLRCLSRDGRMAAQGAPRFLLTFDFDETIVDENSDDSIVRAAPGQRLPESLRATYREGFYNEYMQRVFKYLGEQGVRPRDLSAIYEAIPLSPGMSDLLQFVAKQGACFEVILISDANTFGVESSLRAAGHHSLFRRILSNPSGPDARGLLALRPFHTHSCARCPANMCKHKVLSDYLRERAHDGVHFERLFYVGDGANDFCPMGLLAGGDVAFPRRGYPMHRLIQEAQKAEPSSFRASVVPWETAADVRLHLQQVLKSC
KCNK9 inh conf = confirmation of human KCNK9 potassium channel inhibitors; inhibition, % at 10 µM; actives 43% (n = 4,900); HEK293 KCNK9 cells, FluxOR thallium flux fluorescence; shares compounds with KCNK9 block; AID 492992;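 active means thallium signal inhibited by more than 5 SD of the compound-free buffer control wells, on both duplicate plates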
Kir21 sel = selectivity of KCNK9 modulators against mouse Kir2.1; shares compounds with KCNK9 block; Kir2.1 cells, FluxOR thallium flux fluorescence; inhibition, % at 10 µM; actives 4% (n = 4,900); AID 492993;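 active means thallium signal drop more than 5 SD beyond the mean of the no-compound control wells, seen in both duplicate plates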;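 further: signal is fluorescence rise after thallium addition divided by baseline fluorescence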
HEK293 Tl ctr = non-induced cell nonspecific activity of KCNK9 modulators; AID 492997; actives 40% (n = 4,900); non-induced KCNK9-HEK293, FluxOR thallium flux; inhibition, % at 10 µM; shares compounds with KCNK9 block;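 active means thallium signal drop beyond 5 SD of the untreated control mean, on both duplicate plates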
KCNK3 inh conf = human KCNK3 channel inhibition, confirmation assay. shares compounds with KCNK3 inh. CHO-KCNK3 thallium flux, FluxOR fluorescence; 0% buffer, 100% carvedilol maximal block. ratio percent of control, % at 10 µM. actives 99% (n = 2,400). AID 651638;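 active means ratio percent of control, averaged over triplicates, above buffer control mean plus 5 SD, cut at about 64% in these data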;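 further: ratio is the fluorescence rise from min to max over baseline after thallium stimulus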
KCNK3 uninduced = activity in cells without induced KCNK3 expression | non-induced KCNK3 parental cells, FluxOR thallium flux; hits give low values | actives 40% (n = 2,400) | thallium flux ratio (lower = more inhibition) at 10 µM | shares compounds with KCNK3 inh | AID 651747;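 active means thallium flux ratio, averaged over three wells, more than 5 SD below the buffer control mean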;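 further: host cells are CHO cells without KCNK3 induction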
Of the large screens only hits and unclear results are named; the others gave an inactive call (follow-up assays come after a bar, where shown).

O=C/C(=C\Nc1ccccn1)c1nc2cc(Cl)ccc2o1	KCNK9 block -8.5 | KCNK9 inh conf 35% | Kir21 sel inactive | HEK293 Tl ctr inactive | KCNK3 inh conf 114 | KCNK3 uninduced inactive
CC1(C)CC(=O)C2=C(C1)N=C1c3ccccc3C(=O)C1C2c1ccc(Cl)cc1 (configuration not stated)	KCNK9 block -11.7, KCNK3 inh -15.2 | KCNK9 inh conf 55.0% | Kir21 sel inactive | HEK293 Tl ctr 40.0% | KCNK3 inh conf 122.3 | KCNK3 uninduced 0.141
COc1cc(/C=C2\C(=N)N3N=C(S(C)(=O)=O)SC3=NC2=O)cc(OC)c1OCCOc1ccc(C)cc1	KCNK3 inh -12 | KCNK9 inh conf inactive | Kir21 sel inactive | HEK293 Tl ctr inactive | KCNK3 inh conf 99 | KCNK3 uninduced 0.14
CCc1cc(=O)oc2cc(C)cc(OCC(=O)N3CCC(C(=O)NC(C)C)(c4ccccc4)CC3)c12	KCNK9 block -19, KCNK3 inh -14 | KCNK9 inh conf 65% | Kir21 sel inactive | HEK293 Tl ctr 26% | KCNK3 inh conf 100 | KCNK3 uninduced inactive
CC(C)C(NC(=O)/C(=C\c1ccco1)NC(=O)c1ccco1)C(=O)O (configuration not stated)	none
CCOC(=O)c1ccc(N2C(=O)c3n[nH]c(-c4ccco4)c3C2c2ccc([N+](=O)[O-])cc2)cc1 (configuration not stated)	KCNK9 block -8.3, KCNK3 inh -9.8 | KCNK9 inh conf 56% | Kir21 sel inactive | HEK293 Tl ctr 42% | KCNK3 inh conf 138 | KCNK3 uninduced 0.11
CCn1c(SCC(=O)Nc2oc(-c3ccccc3)c(-c3ccccc3)c2C#N)nnc1-c1ccco1	none
C[C@H](NC(=O)c1ccccc1Cl)C(=O)OC(C(=O)Nc1cc(C(F)(F)F)ccc1Cl)c1ccccc1 (some centres not stated)	KCNK9 block -18, KCNK3 inh -11 | KCNK9 inh conf 68% | Kir21 sel inactive | HEK293 Tl ctr 40% | KCNK3 inh conf 108 | KCNK3 uninduced inactive
CCN(CC)CCCNCC(=O)Nc1ccc(OC)c(Cl)c1	none (no result: KCNK3 inh)
O=C(CSc1nc2[nH]ncc2c(=O)n1-c1ccc(Cl)c(Cl)c1)NCc1ccccc1Cl	KCNK9 block -8.2, KCNK3 inh -12 | KCNK9 inh conf 48% | Kir21 sel inactive | HEK293 Tl ctr 34% | KCNK3 inh conf 128 | KCNK3 uninduced 0.14
O=C/C(=C\Nc1ccccn1)c1nc2ccccc2o1	none
COC(=O)c1ccccc1SC(CC(=O)c1ccccc1)c1ccc(F)cc1 (configuration not stated)	KCNK9 block -13 | KCNK9 inh conf 49% | Kir21 sel inactive | HEK293 Tl ctr 56% | KCNK3 inh conf 114 | KCNK3 uninduced inactive
COC(=O)c1ccc2[nH]c(C(C)(C)O)c(C)c2c1	none
COc1ccc(Cn2nnnc2C(c2ccccn2)N2CCN(c3cc(Cl)ccc3C)CC2)cc1 (configuration not stated)	KCNK9 block -11, KCNK3 inh -9.5 | KCNK9 inh conf 44% | Kir21 sel inactive | HEK293 Tl ctr 44% | KCNK3 inh conf 101 | KCNK3 uninduced inactive
O=C(Nc1ccc(Br)cc1Br)c1cccc2c1C(=O)N(C1CCCCC1)C2	KCNK9 block -18 | KCNK9 inh conf 50% | Kir21 sel inactive | HEK293 Tl ctr 33%
